Assay results published in ChEMBL document CHEMBL1671756, “In vitro and in vivo antifungal susceptibilities of the Mucoralean fungus Cunninghamella” (2010).
Activity calls are given as the source filed them. The rule behind the calls is not given here.

Columns and labels:
[1] = tested on: Cunninghamella bertholletiae; experiment: Antifungal activity against Cunninghamella bertholletiae UTHSC 05-2275 infected in neutropenic OF1 mouse assessed as increase in mouse survival rate at 0.8 mg/kg, iv qd administered 1 day after infection for 7 days relative to untreated control; format: functional, organism-based; parameters: dose 0.8 mg/kg
How it was run: (§1)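 Male OF1 mice (~30 g) were made neutropenic with cyclophosphamide 200 mg/kg i.p. plus 5-fluorouracil 150 mg/kg i.v. 1 day before challenge. Challenge was 1 × 10⁴ CFU sporangiospores in 0.2 ml saline via the lateral tail vein. Mice got ceftazidime 5 mg/day s.c. on days 1–7. Dosing started 24 h post-challenge for 7 days. There were 10 mice/group, observed daily for 20 days. Kaplan-Meier analysis with log-rank test.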

[2] = tested on: Cunninghamella bertholletiae; experiment: Antifungal activity against Cunninghamella bertholletiae UTHSC 06-1945 infected in neutropenic OF1 mouse assessed as increase in mouse survival rate at 0.8 mg/kg, iv qd administered 1 day after infection; format: functional, organism-based; parameters: dose 0.8 mg/kg; how it was run: as §1
[3] = tested on: Cunninghamella bertholletiae; experiment: Antifungal activity against Cunninghamella bertholletiae UTHSC 04-2581 infected in neutropenic OF1 mouse assessed as decreased fungal load in kidney at 0.8 mg/kg, iv qd administered 1 day post infection measured after 4 to 5 days relative to untreated control; format: functional, organism-based; parameters: dose 0.8 mg/kg
How it was run: (§2)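 Neutropenic male OF1 mice (cyclophosphamide 200 mg/kg i.p. plus 5-fluorouracil 150 mg/kg i.v., day −1) were given 1 × 10⁴ CFU sporangiospores i.v. in 0.2 ml saline. Treatment from 24 h: 0.8 mg/kg i.v. or oral doses once daily; 10 mice per group. Killed at day 5 (day 4 if moribund). About half of brain, lungs and kidneys homogenized in saline; 10-fold dilutions plated on PDA for 24 h at 35°C; log₁₀ CFU/g tissue.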

[4] = tested on: Cunninghamella bertholletiae; experiment: Antifungal activity against Cunninghamella bertholletiae UTHSC 04-2581 infected in neutropenic OF1 mouse assessed as decreased fungal load in lung at 0.8 mg/kg, iv qd administered 1 day post infection measured after 4 to 5 days relative to untreated control; format: functional, organism-based; parameters: dose 0.8 mg/kg; how it was run: as §2
[5] = tested on: Cunninghamella bertholletiae; experiment: Antifungal activity against Cunninghamella bertholletiae FMR-9598 infected in neutropenic OF1 mouse assessed as decreased fungal load in lung at 0.8 mg/kg, iv qd administered 1 day post infection measured after 4 to 5 days relative to untreated control; format: functional, organism-based; parameters: dose 0.8 mg/kg; how it was run: as §2
[6] = tested on: Cunninghamella bertholletiae; experiment: Antifungal activity against Cunninghamella bertholletiae UTSCH 05-2275 infected in diabetic OF1 mouse assessed as decreased fungal load in kidney at 0.8 mg/kg, iv qd administered 1 day post infection measured after 4 to 5 days relative to untreated control; format: functional, organism-based; parameters: dose 0.8 mg/kg
How it was run: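 Diabetic OF1 mice (streptozocin 210 mg/kg i.p.; glucose >250 mg/dl) were infected i.v. with 1 × 10⁵ CFU, with ceftazidime cover. Ten per group were treated from day 1 and killed day 5, or day 4 if moribund. Half-organ homogenates (brain, lung, kidney) in 1 ml saline were serially diluted 10-fold on PDA, incubated 24 h at 35°C, and reported as log₁₀ CFU/g tissue.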

[7] = tested on: Cunninghamella bertholletiae; experiment: Antifungal activity against Cunninghamella bertholletiae UTHSC 04-2581 infected in neutropenic OF1 mouse assessed as increase in mouse survival rate at 0.8 mg/kg, iv qd administered 1 day after infection for 7 days relative to untreated control; format: functional, organism-based; parameters: dose 0.8 mg/kg; how it was run: as §1
[8] = tested on: Cunninghamella bertholletiae; experiment: Antifungal activity against Cunninghamella bertholletiae UTHSC 05-2275 infected in neutropenic OF1 mouse assessed as increase in mouse survival rate at 60 mg/kg, po qd administered 1 day after infection for 7 days relative to untreated control; format: functional, organism-based; parameters: dose 60 mg/kg
How it was run: (§3)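 Male OF1 mice, about 30 g, made neutropenic with cyclophosphamide 200 mg/kg i.p. plus 5-fluorouracil 150 mg/kg i.v. 1 day before challenge. Infected i.v. via the lateral tail vein with 1 × 10⁴ CFU of hemacytometer-counted sporangiospores in 0.2 ml saline. Ceftazidime 5 mg/day s.c. on days 1–7. Oral treatment started 24 h after challenge; 10 mice per group; checked daily for 20 days; Kaplan-Meier mean survival time, log-rank test.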

[9] = tested on: Cunninghamella bertholletiae; experiment: Antifungal activity against Cunninghamella bertholletiae FMR 9598 infected in neutropenic OF1 mouse assessed as increase in mouse survival rate at 60 mg/kg, po qd administered 1 day after infection for 7 days relative to untreated control; format: functional, organism-based; parameters: dose 60 mg/kg; how it was run: as §3
[10] = tested on: Cunninghamella bertholletiae; experiment: Antifungal activity against Cunninghamella bertholletiae UTHSC 03-2241 infected in neutropenic OF1 mouse assessed as increase in mouse survival rate at 60 mg/kg, po qd administered 1 day after infection; format: functional, organism-based; parameters: dose 60 mg/kg; how it was run: as §3
[11] = tested on: Cunninghamella bertholletiae; experiment: Antifungal activity against Cunninghamella bertholletiae UTHSC 05-2275 infected in neutropenic OF1 mouse assessed as decreased fungal load in brain at 80 mg/kg, po qd administered 1 day post infection measured after 4 to 5 days relative to untreated control; format: functional, organism-based; parameters: dose 80 mg/kg; how it was run: as §2
[12] = tested on: Cunninghamella bertholletiae; experiment: Antifungal activity against Cunninghamella bertholletiae FMR-9598 infected in neutropenic OF1 mouse assessed as decreased fungal load in brain at 0.8 mg/kg, iv qd administered 1 day post infection measured after 4 to 5 days relative to untreated control; format: functional, organism-based; parameters: dose 0.8 mg/kg; how it was run: as §2
[13] = tested on: Cunninghamella bertholletiae; experiment: Antifungal activity against Cunninghamella bertholletiae UTSCH 05-2275 infected in diabetic OF1 mouse assessed as decreased fungal load in kidney at 60 mg/kg, po qd administered 1 day post infection measured after 4 to 5 days relative to untreated control; format: functional, organism-based; parameters: dose 60 mg/kg
How it was run: (§4)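 Diabetic male OF1 mice (streptozocin 210 mg/kg i.p.; glucose above 250 mg/dl) were challenged i.v. with 1 × 10⁵ CFU sporangiospores. Oral once-daily dosing from day 1 for 7 days; 10 mice per group. Killed at day 5 (day 4 if moribund). About half of each organ homogenized in saline; serial 10-fold dilutions plated on PDA for 24 h at 35°C; log₁₀ CFU/g tissue.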

[14] = tested on: Cunninghamella bertholletiae; experiment: Antifungal activity against Cunninghamella bertholletiae UTSCH 05-2275 infected in diabetic OF1 mouse assessed as decreased fungal load in lung at 60 mg/kg, po qd administered 1 day post infection measured after 4 to 5 days relative to untreated control; format: functional, organism-based; parameters: dose 60 mg/kg
How it was run: (§5)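 Male OF1 mice (mean 30 g) made diabetic with a single i.p. dose of streptozocin 210 mg/kg; blood glucose >250 mg/dl at day 10 qualified. Ceftazidime 5 mg/day s.c. given on days 1–7. Challenge by lateral tail vein with 1 × 10⁵ CFU sporangiospores in 0.2 ml saline. Oral dosing once daily for 7 days, starting 1 day after challenge. Untreated controls. Ten mice per group.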

[15] = tested on: Cunninghamella bertholletiae; experiment: Antifungal activity against Cunninghamella bertholletiae UTSCH 05-2275 infected in diabetic OF1 mouse assessed as decreased fungal load in brain at 80 mg/kg, po qd administered 1 day post infection measured after 4 to 5 days relative to untreated control; format: functional, organism-based; parameters: dose 80 mg/kg; how it was run: as §4
[16] = tested on: Cunninghamella bertholletiae; experiment: Antifungal activity against Cunninghamella bertholletiae UTSCH 05-2275 infected in diabetic OF1 mouse assessed as decreased fungal load in kidney at 80 mg/kg, po qd administered 1 day post infection measured after 4 to 5 days relative to untreated control; format: functional, organism-based; parameters: dose 80 mg/kg; how it was run: as §5
[17] = tested on: Cunninghamella bertholletiae; experiment: Antifungal activity against Cunninghamella bertholletiae UTHSC 04-2581 infected in neutropenic OF1 mouse assessed as increase in mouse survival rate at 60 mg/kg, po qd administered 1 day after infection for 7 days relative to untreated control; format: functional, organism-based; parameters: dose 60 mg/kg; how it was run: as §3
[18] = tested on: Cunninghamella bertholletiae; experiment: Antifungal activity against Cunninghamella bertholletiae UTHSC 05-2275 infected in neutropenic OF1 mouse assessed as increase in mouse survival rate at 25 mg/kg, po bid administered 1 day after infection for 7 days relative to untreated control

C[C@@H]1[C@H](O)[C@@H](C)/C=C/C=C/C=C/C=C/C=C/C=C/C=C/[C@H](O[C@@H]2O[C@H](C)[C@@H](O)[C@H](N)[C@@H]2O)C[C@@H]2O[C@](O)(C[C@@H](O)C[C@@H](O)[C@H](O)CC[C@@H](O)C[C@@H](O)CC(=O)O[C@H]1C)C[C@H](O)[C@H]2C(=O)O [AMPHOTERICIN B]
Activity [1]: Active | Activity [2]: inactive | Activity [3]: Active | Activity [4]: Active | Activity [5]: Active | Activity [6]: Active | Activity [7]: Active

CC[C@@H]([C@H](C)O)n1ncn(-c2ccc(N3CCN(c4ccc(OC[C@@H]5CO[C@@](Cn6cncn6)(c6ccc(F)cc6F)C5)cc4)CC3)cc2)c1=O [POSACONAZOLE]
Activity [8]: Active | Activity [9]: Active | Activity [10]: Active | Activity [11]: Active | Activity [12]: Active | Activity [13]: Active | Activity [14]: Active | Activity [15]: Active | Activity [16]: Active | Activity [17]: Active | Activity [18]: inactive
